Measurements taken from ChEMBL document CHEMBL2375304, “Synthesis and anticancer activity of novel 2-pyridyl hexahyrocyclooctathieno[2,3-d]pyrimidine derivatives” (2013).

Assays:
Assay type in all cases: functional
[1] = system: Malme-3M; assay: Growth inhibition of human MALME-3M cells at 10^-5 M after 48 hrs by Sulforhodamine B assay relative to control; settings: read-out: GI
In short: (§1)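 Single-dose screen at 10⁻⁵ M. Cells are preincubated 24 h at 37 °C in 5% CO2, then exposed to the compound, diluted from a DMSO stock into medium with gentamicin, for 48 h. Adherent cells are fixed with cold TCA (final 10%) and suspension cells with TCA (final 16%). Cells are stained with 0.4% SRB in 1% acetic acid and bound dye is read at 515 nm. Percent growth inhibition is taken against control wells and time-zero plates.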

[2] = system: NCI-H322M; assay: Growth inhibition of human NCI-H322M cells at 10^-5 M after 48 hrs by Sulforhodamine B assay relative to control; settings: read-out: GI
In short: (§2)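 Single-dose primary screen at 10⁻⁵ M across 49 lines. Cells were plated 24 h beforehand, with a TCA-fixed time-zero plate, then exposed 48 h at 37 °C, 5% CO2. Cells were fixed with cold TCA, stained with SRB and read at 515 nm. Percent growth was calculated against time-zero and untreated-control absorbances.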

[3] = system: MCF7; assay: Growth inhibition of human MCF7 cells at 10^-5 M after 48 hrs by Sulforhodamine B assay relative to control; settings: MCF7, 48 h, read-out: GI; in short: as §1
[4] = system: MDA-MB-468; assay: Growth inhibition of human MDA-MB-468 cells at 10^-5 M after 48 hrs by Sulforhodamine B assay relative to control; settings: MDA-MB-468, 48 h, read-out: GI; in short: as §2
[5] = system: OVCAR-5; assay: Growth inhibition of human OVCAR5 cells at 10^-5 M after 48 hrs by Sulforhodamine B assay relative to control; settings: OVCAR-5, 48 h, read-out: GI; in short: as §2
[6] = system: ACHN; assay: Growth inhibition of human ACHN cells at 10^-5 M after 48 hrs by Sulforhodamine B assay relative to control; settings: read-out: GI; in short: as §1
[7] = system: SF-268; assay: Growth inhibition of human SF268 cells at 10^-5 M after 48 hrs by Sulforhodamine B assay relative to control; settings: SF-268, 48 h, read-out: GI; in short: as §2
[8] = system: OVCAR-4; assay: Growth inhibition of human OVCAR4 cells at 10^-5 M after 48 hrs by Sulforhodamine B assay relative to control; settings: OVCAR-4, 48 h, read-out: GI; in short: as §2
[9] = system: BT-549; assay: Growth inhibition of human BT549 cells at 10^-5 M after 48 hrs by Sulforhodamine B assay relative to control; settings: BT-549, 48 h, read-out: GI; in short: as §1
[10] = system: OVCAR-3; assay: Growth inhibition of human OVCAR3 cells after 48 hrs by Sulforhodamine B assay; settings: OVCAR-3, 48 h
In short: (§3)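 Cells were preincubated 24 h at 37 °C, 5% CO2, and a time-zero plate was TCA-fixed. Five concentrations were made by serial dilution from a DMSO stock (400-fold the top concentration) and incubated 48 h. Adherent cells were fixed with 10% final TCA and suspension cells with 16%. Plates were stained with 0.4% SRB and read at 515 nm. GI50 is the concentration giving 50% reduction in net protein increase versus control.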

[11] = system: NCI-H460; assay: Growth inhibition of human NCI-H460 cells after 48 hrs by Sulforhodamine B assay; settings: NCI-H460, 48 h; in short: as §3
[12] = system: HOP-62; assay: Growth inhibition of human HOP62 cells after 48 hrs by Sulforhodamine B assay; settings: HOP-62, 48 h
In short: (§4)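 Five-concentration SRB assay using 10-fold or ½-log serial dilutions from a DMSO stock. Exposure is 48 h at 37 °C in 5% CO2 after 24 h preincubation. TCA fixation is followed by SRB staining and a reading at 515 nm. Percentage growth is computed from time-zero, control and treated absorbances. GI50 is the concentration where [(Ti−Tz)/(C−Tz)]×100 = 50, read from the plot against log concentration.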

[13] = system: BT-549; assay: Growth inhibition of human BT549 cells after 48 hrs by Sulforhodamine B assay; settings: BT-549, 48 h; in short: as §4
[14] = system: A498; assay: Growth inhibition of human A498 cells after 48 hrs by Sulforhodamine B assay; settings: A498, 48 h; in short: as §4
[15] = system: CAKI-1; assay: Growth inhibition of human CAKI-1 cells after 48 hrs by Sulforhodamine B assay; settings: CAKI-1, 48 h; in short: as §4
[16] = system: OVCAR-5; assay: Growth inhibition of human OVCAR5 cells after 48 hrs by Sulforhodamine B assay; settings: OVCAR-5, 48 h; in short: as §3
[17] = system: UACC-62; assay: Growth inhibition of human UACC62 cells after 48 hrs by Sulforhodamine B assay; settings: UACC-62, 48 h
In short: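 Five-concentration stage in the […]-cell-line panel, using 10-fold or ½-log serial dilutions made from a DMSO stock (400-fold). Cells were preincubated 24 h at 37 °C, then drug-exposed 48 h. A time-zero plate was fixed with TCA at dosing, adherent cells were fixed with cold TCA (10% final), and protein was stained with SRB, absorbance 515 nm. GI50 was where [(Ti−Tz)/(C−Tz)]×100 = 50, from the percent growth vs log concentration plot, expressed as log10 GI50.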

[18] = system: SK-MEL-5; assay: Growth inhibition of human SK-MEL-5 cells after 48 hrs by Sulforhodamine B assay; settings: SK-MEL-5, 48 h; in short: as §3
[19] = system: SNB-75; assay: Growth inhibition of human SNB75 cells after 48 hrs by Sulforhodamine B assay; settings: SNB-75, 48 h; in short: as §3
[20] = system: IGROV-1; assay: Growth inhibition of human IGROV1 cells after 48 hrs by Sulforhodamine B assay; settings: IGROV-1, 48 h; in short: as §4
[21] = system: 786-0; assay: Growth inhibition of human 786-0 cells after 48 hrs by Sulforhodamine B assay; settings: 786-0, 48 h; in short: as §4
[22] = system: COLO 205; assay: Growth inhibition of human COLO205 cells after 48 hrs by Sulforhodamine B assay; settings: COLO 205, 48 h; in short: as §4
[23] = system: MDA-MB-231; assay: Growth inhibition of human MDA-MB-231 cells after 48 hrs by Sulforhodamine B assay; settings: MDA-MB-231, 48 h; in short: as §4
[24] = system: MDA-MB-468; assay: Growth inhibition of human MDA-MB-468 cells after 48 hrs by Sulforhodamine B assay; settings: MDA-MB-468, 48 h; in short: as §3
[25] = system: SN12C; assay: Growth inhibition of human SN12C cells after 48 hrs by Sulforhodamine B assay; in short: as §3
[26] = system: OVCAR-8; assay: Growth inhibition of human OVCAR8 cells after 48 hrs by Sulforhodamine B assay; settings: OVCAR-8, 48 h; in short: as §3
[27] = system: MOLT-4; assay: Growth inhibition of human MOLT4 cells after 48 hrs by Sulforhodamine B assay; settings: MOLT-4, 48 h; in short: as §3
[28] = system: SW-620; assay: Growth inhibition of human SW620 cells after 48 hrs by Sulforhodamine B assay; settings: SW-620, 48 h; in short: as §3
[29] = system: HL-60(TB); assay: Growth inhibition of human HL-60(TB) cells after 48 hrs by Sulforhodamine B assay; settings: HL-60, 48 h
In short: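 Suspension cells pre-incubated 24 h at 37 °C, 5% CO2 before drug addition, with a time-zero plate fixed then. DMSO stocks diluted in medium with gentamicin to five concentrations (10-fold or ½-log steps); 48 h exposure. Settled cells fixed with TCA (final 16%), stained with SRB, dye dissolved in 10 mM Tris base, read at 515 nm. GI50 solved from [(Ti−Tz)/(C−Tz)]×100 = 50.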

SMILES | inhibition of growth at 10 µM [1] [%] | inhibition of growth at 10 µM [2] [%] | inhibition of growth at 10 µM [3] [%] | inhibition of growth at 10 µM [4] [%] | inhibition of growth at 10 µM [5] [%] | inhibition of growth at 10 µM [6] [%] | inhibition of growth at 10 µM [7] [%] | inhibition of growth at 10 µM [8] [%] | inhibition of growth at 10 µM [9] [%] | further results
COc1ccc(N2CCN(c3nc(-c4ccncc4)nc4sc5c(c34)CCCCCC5)CC2)cc1 | -7.69 | -7.78 | 18.1 | 0.83 | 2.26 | 19.9 | 2.5 | 11.1 | -17.1 | 
c1ccc(N2CCN(c3nc(-c4ccncc4)nc4sc5c(c34)CCCCCC5)CC2)cc1 | -6.19 | -2.96 | 2.49 | 3.79 | 1.59 | 7.05 | -1.33 | 0.34 | -14.1 | 
c1ccc(N2CCN(c3nc(-c4ccccn4)nc4sc5c(c34)CCCCCC5)CC2)cc1 | 7.96 | 17.7 | 89.2 | 30.1 | 36.8 | 56.1 | 20.4 | 44 | 2.77 | 
CN1CCN(c2nc(-c3ccccn3)nc3sc4c(c23)CCCCCC4)CC1 | -0.36 | 1.03 | 50.4 | 5.4 | 2.04 | 4.94 | -1.9 | 16 | 10.3 | 
c1cc(-c2nc(N3CCOCC3)c3c4c(sc3n2)CCCCCC4)ccn1 | -1.71 | -14.3 | 28.5 | 11.8 | -1.32 | 17.1 | 4.06 | 22.7 | -20.4 | 
NNc1nc(-c2ccncc2)nc2sc3c(c12)CCCCCC3 | 2.19 | 3.42 | 5.87 | 20.1 | -0.54 | 8.69 | -17.8 | 18.7 | 1.1 | 
Clc1nc(-c2ccncc2)nc2sc3c(c12)CCCCCC3 | 7.42 | 3.46 | 3.18 | 39.6 | -5.24 | -0.47 | 0.85 | 14.8 | -2.76 | 
NNc1nc(-c2ccccn2)nc2sc3c(c12)CCCCCC3 |  |  |  |  |  |  |  |  |  | GI50 [10]: 5.37 µM; GI50 [11]: 4.17 µM; GI50 [12]: 8.51 µM; GI50 [13]: 9.77 µM; GI50 [14]: 1.86 µM; GI50 [15]: 0.575 µM; GI50 [16]: 8.71 µM; GI50 [17]: 5.89 µM; GI50 [18]: 3.16 µM; GI50 [19]: 12.6 µM; GI50 [20]: 4.17 µM; GI50 [21]: 5.62 µM; GI50 [22]: 5.13 µM; GI50 [23]: 12.6 µM; GI50 [24]: 3.63 µM; GI50 [25]: 6.31 µM; GI50 [26]: 4.37 µM; GI50 [27]: 3.63 µM; GI50 [28]: 4.57 µM; GI50 [29]: 4.47 µM
Clc1nc(-c2ccccn2)nc2sc3c(c12)CCCCCC3 | 5.75 | 15.5 | 46 | 184 | -7.94 | 120 | 5.35 | 14.3 | 14.9 | 
O=c1[nH]c(-c2ccccn2)nc2sc3c(c12)CCCCCC3 |  |  |  |  |  |  |  |  |  | GI50 [10]: 8.51 µM; GI50 [11]: 1.91 µM; GI50 [12]: 6.31 µM; GI50 [13]: 5.62 µM; GI50 [14]: 1.32 µM; GI50 [15]: 3.31 µM; GI50 [16]: 91.2 µM; GI50 [17]: 5.5 µM; GI50 [18]: 2.95 µM; GI50 [19]: 85.1 µM; GI50 [20]: 3.98 µM; GI50 [21]: 5.62 µM; GI50 [22]: 5.89 µM; GI50 [23]: 8.71 µM; GI50 [24]: 1.66 µM; GI50 [25]: 6.31 µM; GI50 [26]: 4.37 µM; GI50 [27]: 2.4 µM; GI50 [28]: 4.9 µM; GI50 [29]: 3.39 µM
